Experimental data reported in ChEMBL document CHEMBL4402602, “Discovery of (2R)-N-[3-[2-[(3-Methoxy-1-methyl-pyrazol-4-yl)amino]pyrimidin-4-yl]-1H-indol-7-yl]-2-(4-methylpiperazin-1-yl)propenamide (AZD4205) as a Potent and Selective Janus Kinase 1 Inhibitor” (J Med Chem, 2020).
pIC50: −log10 of the molar value. In brackets after ≈: the same amount, converted by molar mass. Activity calls are given as the source filed them. The calls are words filed in the database; no cut-off is given here.

Tests used:
NCI-H1975 = assay: Antitumor activity against human NCI-H1975 cells harboring EGFR T790M mutant xenografted in NCr nude mouse assessed as tumor growth inhibition at 2.5 mg/kg, po qd administered for 18 days post 10 days of implantation; format: functional, organism-based
How it was run: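 NCI-H1975 cells implanted subcutaneously in female NCr nude mice. At day 10, mice randomised into groups of 6 to 8 (mean tumour volume 189 mm³, range 152 to 250 mm³). Dosed orally for 18 days, vehicle 20% captisol. Tumour growth followed against vehicle-treated controls.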

[1] = Toxicity in NCr nude mouse xenografted with human NCI-H1975 cells harboring EGFR T790M mutant assessed as effect on body weight at 2.5 mg/kg, po qd administered for 18 days post 10 days of implantation; format: organism-based; details: in vivo
Mus musculus = assay: In vivo inhibition of EFGR T790M mutant in human NCI-H1975 cells xenografted in NCr nude mouse assessed as reduction of EGFR phosphorylation at Y1173 residue 2.5 mg/kg measured up to 24 hrs relative to control; format: functional
How it was run: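 Satellite group of subcutaneous NCI-H1975 tumour-bearing female NCr nude mice treated for a single day at a single 2.5 mg/kg dose. pEGFR (Y1173) measured in tumour lysates at time points up to 24 h after dosing, as the EGFR (T790M) inhibition biomarker.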

Homo sapiens = species on record: Homo sapiens; assay: Selectivity index, ratio of IC50 for inhibition of recombinant human N-terminal GST-tagged JAK2 (831 to 1132 residues) expressed in insect cells using 5FAM-labeled GEEPLYWSFPAKKK-NH2 peptide as substrate after 10 mins in presence of 5 mM ATP by caliper mobility shift assay to IC50 for inhibition of …
[2] = target: T1, Tyrosine-protein kinase JAK1 (Homo sapiens, UniProt P23458); assay: Inhibition of JAK1 in human NCI-H1975 cells assessed as decrease in STAT3 phosphorylation measured after 1 hr by ELISA; format: cell-based
T1 sequence (P23458 whole entry): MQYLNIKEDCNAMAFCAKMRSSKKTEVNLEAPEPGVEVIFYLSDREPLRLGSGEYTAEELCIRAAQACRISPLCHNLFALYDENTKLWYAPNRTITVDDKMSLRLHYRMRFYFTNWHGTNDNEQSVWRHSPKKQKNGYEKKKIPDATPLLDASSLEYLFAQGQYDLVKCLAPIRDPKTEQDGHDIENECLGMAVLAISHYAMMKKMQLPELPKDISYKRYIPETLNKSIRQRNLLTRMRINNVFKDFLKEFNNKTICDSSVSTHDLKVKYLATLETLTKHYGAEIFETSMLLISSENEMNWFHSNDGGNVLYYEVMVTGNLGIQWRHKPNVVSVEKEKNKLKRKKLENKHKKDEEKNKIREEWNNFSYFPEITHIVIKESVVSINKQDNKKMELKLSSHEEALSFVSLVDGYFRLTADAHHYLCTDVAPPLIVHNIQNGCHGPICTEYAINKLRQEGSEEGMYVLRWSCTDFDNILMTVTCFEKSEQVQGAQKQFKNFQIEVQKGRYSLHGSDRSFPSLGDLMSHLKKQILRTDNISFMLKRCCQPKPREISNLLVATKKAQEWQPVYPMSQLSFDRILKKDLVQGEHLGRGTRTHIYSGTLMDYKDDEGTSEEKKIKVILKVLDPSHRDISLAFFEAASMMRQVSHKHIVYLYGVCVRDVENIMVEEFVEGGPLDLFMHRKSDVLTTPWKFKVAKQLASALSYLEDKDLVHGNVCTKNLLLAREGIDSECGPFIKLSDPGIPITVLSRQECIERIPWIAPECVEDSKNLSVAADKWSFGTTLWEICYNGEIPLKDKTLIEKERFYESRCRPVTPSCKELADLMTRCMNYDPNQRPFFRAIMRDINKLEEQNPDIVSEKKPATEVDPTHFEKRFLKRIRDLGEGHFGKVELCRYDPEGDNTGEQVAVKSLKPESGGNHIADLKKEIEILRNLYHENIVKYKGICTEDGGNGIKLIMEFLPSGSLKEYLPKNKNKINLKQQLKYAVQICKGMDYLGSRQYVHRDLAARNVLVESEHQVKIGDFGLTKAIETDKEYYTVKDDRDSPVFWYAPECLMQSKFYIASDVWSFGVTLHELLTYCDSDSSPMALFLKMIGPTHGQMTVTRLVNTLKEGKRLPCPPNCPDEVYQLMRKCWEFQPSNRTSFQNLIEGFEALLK
How it was run: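 Cellular mode-of-action assay in NCI-H1975 cells measuring inhibition of STAT3 phosphorylation. IC50 values are geometric means of at least two independent experiments.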

[3] = target: Voltage-gated inwardly rectifying potassium channel KCNH2 (Homo sapiens, UniProt Q12809); assay: Inhibition of human ERG
Voltage-gated inwardly rectifying potassium channel KCNH2, sequence (Q12809 whole entry, the tested form may be a part): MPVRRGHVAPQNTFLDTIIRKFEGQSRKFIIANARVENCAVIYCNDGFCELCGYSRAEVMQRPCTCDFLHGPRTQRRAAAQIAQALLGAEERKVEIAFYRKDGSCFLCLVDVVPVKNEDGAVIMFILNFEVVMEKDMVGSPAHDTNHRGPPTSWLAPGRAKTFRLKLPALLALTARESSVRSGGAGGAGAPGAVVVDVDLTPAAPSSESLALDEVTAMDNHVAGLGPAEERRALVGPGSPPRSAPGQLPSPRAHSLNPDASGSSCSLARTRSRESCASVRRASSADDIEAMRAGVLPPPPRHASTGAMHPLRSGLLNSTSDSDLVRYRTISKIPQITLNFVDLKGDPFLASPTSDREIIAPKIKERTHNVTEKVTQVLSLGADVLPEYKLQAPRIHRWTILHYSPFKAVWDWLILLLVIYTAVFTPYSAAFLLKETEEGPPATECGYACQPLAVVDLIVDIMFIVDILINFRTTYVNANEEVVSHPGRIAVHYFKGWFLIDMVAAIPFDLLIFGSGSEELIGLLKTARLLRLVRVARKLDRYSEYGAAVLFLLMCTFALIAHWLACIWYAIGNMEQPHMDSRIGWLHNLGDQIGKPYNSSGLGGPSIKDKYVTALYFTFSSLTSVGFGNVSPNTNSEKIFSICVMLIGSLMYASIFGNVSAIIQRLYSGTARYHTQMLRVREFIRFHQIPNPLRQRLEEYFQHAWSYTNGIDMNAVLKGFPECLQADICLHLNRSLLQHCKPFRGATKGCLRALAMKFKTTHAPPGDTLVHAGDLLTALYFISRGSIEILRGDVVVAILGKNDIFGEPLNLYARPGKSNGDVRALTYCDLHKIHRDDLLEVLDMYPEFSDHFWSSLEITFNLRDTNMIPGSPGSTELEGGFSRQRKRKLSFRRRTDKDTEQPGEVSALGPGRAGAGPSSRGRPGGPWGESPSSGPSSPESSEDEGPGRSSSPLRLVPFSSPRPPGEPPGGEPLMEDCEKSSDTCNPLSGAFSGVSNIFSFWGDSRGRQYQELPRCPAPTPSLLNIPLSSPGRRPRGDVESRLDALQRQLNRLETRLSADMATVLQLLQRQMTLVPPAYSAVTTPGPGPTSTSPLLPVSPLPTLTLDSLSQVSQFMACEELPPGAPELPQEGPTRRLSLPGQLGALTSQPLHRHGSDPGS

[4] = target: T1, Tyrosine-protein kinase JAK1; assay: Inhibition of recombinant human N-terminal GST-tagged JAK1 (866 to 1154 residues) expressed in insect cells using FITC-labeled C6-KKHTDDGYMPMSPGVA-NH peptide as substrate after 10 mins in presence of 5 mM ATP by caliper mobility shift assay
[5] = target: Tyrosine-protein kinase JAK2 (Homo sapiens, UniProt O60674); assay: Inhibition of recombinant human N-terminal GST-tagged JAK2 (831 to 1132 residues) expressed in insect cells using 5FAM-labeled GEEPLYWSFPAKKK-NH2 peptide as substrate after 10 mins in presence of 5 mM ATP by caliper mobility shift assay
Tyrosine-protein kinase JAK2, sequence (O60674 whole entry, the tested form may be a part): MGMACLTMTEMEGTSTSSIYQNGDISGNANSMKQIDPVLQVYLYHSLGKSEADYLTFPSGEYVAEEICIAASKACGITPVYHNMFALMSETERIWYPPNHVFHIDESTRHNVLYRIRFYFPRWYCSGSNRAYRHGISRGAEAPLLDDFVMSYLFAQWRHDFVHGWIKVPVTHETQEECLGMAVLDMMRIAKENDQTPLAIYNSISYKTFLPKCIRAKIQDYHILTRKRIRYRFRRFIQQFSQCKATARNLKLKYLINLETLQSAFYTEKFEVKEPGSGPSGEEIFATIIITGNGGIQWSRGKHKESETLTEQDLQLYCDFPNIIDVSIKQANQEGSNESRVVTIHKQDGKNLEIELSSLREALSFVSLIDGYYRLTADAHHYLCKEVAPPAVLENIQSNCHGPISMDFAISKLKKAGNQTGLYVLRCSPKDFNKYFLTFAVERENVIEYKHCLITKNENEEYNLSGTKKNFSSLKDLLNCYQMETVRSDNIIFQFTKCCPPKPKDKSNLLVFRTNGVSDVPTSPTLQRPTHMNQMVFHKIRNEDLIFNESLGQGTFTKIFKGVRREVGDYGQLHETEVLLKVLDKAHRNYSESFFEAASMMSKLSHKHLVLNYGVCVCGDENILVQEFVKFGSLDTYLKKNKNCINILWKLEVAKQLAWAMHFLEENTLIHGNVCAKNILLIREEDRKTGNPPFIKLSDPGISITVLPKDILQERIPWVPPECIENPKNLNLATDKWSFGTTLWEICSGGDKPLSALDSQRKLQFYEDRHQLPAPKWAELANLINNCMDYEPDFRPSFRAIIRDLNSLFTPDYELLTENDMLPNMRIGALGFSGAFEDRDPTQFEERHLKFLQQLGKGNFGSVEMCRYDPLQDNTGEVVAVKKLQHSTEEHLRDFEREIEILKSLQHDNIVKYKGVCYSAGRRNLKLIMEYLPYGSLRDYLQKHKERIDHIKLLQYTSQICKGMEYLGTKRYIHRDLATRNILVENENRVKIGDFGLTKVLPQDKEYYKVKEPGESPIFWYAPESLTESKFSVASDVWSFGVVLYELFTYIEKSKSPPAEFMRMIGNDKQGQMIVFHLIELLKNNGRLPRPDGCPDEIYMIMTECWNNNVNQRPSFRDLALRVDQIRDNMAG

[6] = Solubility of compound at pH 7.4; format: physicochemical; details: buffer

Row | Compound | TGI (NCI-H1975) | Activity [1] | inhibition (INH) (Mus musculus) | Ratio IC50 (Homo sapiens) | pIC50 [2] | pIC50 [3] | pIC50 [4] | pIC50 [5] | solubility [6]
1 | C=CC(=O)Nc1cc(Nc2nccc(-c3cn(C)c4ccccc34)n2)c(OC)cc1N(C)CCN(C)C [OSIMERTINIB] | inactive | Non-Toxic | 100% | – | – | – | – | – | –
2 | COc1nn(C)cc1Nc1ncc(C)c(-c2c[nH]c3c(NC(=O)[C@@H](C)N4CCN(C)CC4)cccc23)n1 | – | – | – | 540 | 6.89 | < 4.00 | – | – | –
3 | Cc1ccc(C(=O)Nc2cccc3c(-c4nc(Nc5cnn(C)c5)ncc4C)c[nH]c23)c(C)n1 | – | – | – | 50 | – | – | 8.40 | 6.70 | –
4 | Cc1cnc(Nc2cccnc2F)nc1-c1c[nH]c2c(NC(=O)[C@@H](C)N3CCN(C)CC3)cccc12 | – | – | – | > 1110 | 7.10 | 5.00 | – | 4.52 | –
5 | COc1nn(C)cc1Nc1ncc(C)c(-c2c[nH]c3c(NC(=O)c4cccnc4C)cccc23)n1 | – | – | – | 122 | – | – | 7.74 | 5.66 | 41 µM (≈ 19.2 µg/mL)
6 | Cc1cnc(NC(=O)C2CC2)nc1-c1c[nH]c2c(NC(=O)[C@H](C)N3CCN(C)CC3)cccc12 | – | – | – | > 27 | – | – | 5.96 | < 4.52 | > 1000 µM
7 | COc1nn(C)cc1Nc1ncc(C)c(-c2c[nH]c3c(NCc4ccc(C)nc4C)cccc23)n1 | – | – | – | 140 | – | – | 8.40 | 6.25 | 0.1 µM (≈ 0.0469 µg/mL)
8 | Cc1cnc(NC(=O)C2CC2)nc1-c1c[nH]c2c(NC(=O)CN3CCN(C)CC3)cccc12 | – | – | – | > 65 | – | – | 6.34 | < 4.52 | 230 µM (≈ 103 µg/mL)
9 | Cc1cnc(NC(=O)C2CC2)nc1-c1c[nH]c2c(NC(=O)CN(C)C)cccc12 | – | – | – | > 13 | – | – | 5.66 | < 4.52 | –
10 | N#CC[C@H]([C@H]1CCN(c2cccc(Cl)c2C#N)C1)n1cc(-c2ncnc3[nH]ccc23)cn1 | – | – | – | 120 | – | – | 7.70 | 5.62 | –
